Data set [1] in a line: Pharmacokinetics of BaP and RVT in plasma after oral gavage. It is filed as in vivo, Apc^Min/+ mice. Conditions: for half-life / Clearance (Cl) / Volume of distribution (Vd): plasma; for Clearance (Cl) / Volume of distribution (Vd): oral gavage, BaP 100 μg/kg bw, RVT 45 μg/kg bw, mean ± SE, n = 10.
The test system of data set [2] is GST. The data set is described as follows: Glutathione-S-transferase protein expression in colon and liver. Type of data set: in vivo, Apc^Min/+ mice. Conditions: for GST protein expression: colon, RVT and BaP administered separately, compared to no treatment group; for Glutathione-S-transferase protein expression: liver, in comparison to control mice. The gist of the method: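 Western blot of total colon and liver protein: 10% SDS–PAGE, transfer to PVDF, mouse anti-GST and rabbit anti-GAPDH antibodies, detection with IRDye680 anti-mouse and IRDye800 anti-rabbit secondaries. GST signal was normalized to GAPDH. […] Values are mean ± SE, n = 10.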

Data set [3] concerns GST mRNA. Kind of data set: GST mRNA expression. It is filed as in vivo, Apc^Min/+ mice. Conditions: compared to the no treatment group.
Data set [4] has as its system CYP1B1 mRNA. Kind of data set: CYP1B1 mRNA expression. Type of data set: in vivo, Apc^Min/+ mice. Conditions: liver.
Data set [5] concerns GST. The data set is described as follows: GST activity in colon and liver. It is filed as in vivo, Apc^Min/+ mice. As to conditions: liver; compared to BaP alone. The gist of the method: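 Colon and liver protein from Apc^Min/+ mice was assayed for GST activity with a commercial kit. […] Tissues were collected 60 days after exposure; n = 10 per group.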
Data set [6] in a line: HPLC analysis of BaP organic and aqueous metabolites in plasma, colon and liver. Type of data set: in vivo, Apc^Min/+ mice. As to conditions: colon, RVT simultaneously or prior to BaP, compared to BaP alone.
The test system of data set [7] is DNA. Kind of data set: Oxidative DNA damage. It is filed as in vivo, Apc^Min/+ mice. As to conditions: text: colon, Fig. 9B; RVT prior to and simultaneously with BaP; compared to BaP treatment only.
The subject of data set [8] is DNA. Kind of data set: BaP-DNA adducts by 32P-postlabeling and TLC in colon and liver. It is filed as in vivo, Apc^Min/+ mice.
Data set [9] relates to BaP-induced colon tumors. Kind of data set: BaP-induced colon tumors/adenomas. Type of data set: in vivo, Apc^Min/+ mice. Conditions: RVT administration post BaP subchronic exposure; data not shown.
Data set [10] concerns BaP-induced colon tumors. Conditions: orally administered RVT; mice exposed to BaP compared to BaP alone; cited from earlier work.

SMILES strings stand for the structures.

With `c1ccc2c(c1)cc1ccc3cccc4ccc2c1c34` [BaP, Benzo(a)pyrene], in [1] (male, ApcMin/+, mouse, in vivo, po), the “Elimination rate (Kd)” value turned out to be 0.17 ± 0.06 h. In addition, the half-life (in general, the time in which the quantity being followed falls by half) in [1] (male, ApcMin/+, mouse, po) is 1.8 ± 0.018 h. In addition, in data set [1], the “Clearance (Cl)” value was 2.4 ± 0.24 mL/day/kg and the “Volume of distribution (Vd)” value was 0.00058 ± 4.5e-05 L/kg. Besides, in data set [2], the GST protein expression entry is “increased” and the Glutathione-S-transferase protein expression entry is “significantly decreased”. In data set [3] (colon), the “Decrease in GST mRNA expression” value is recorded as 50%.

Compound `Oc1ccc(C=Cc2cc(O)cc(O)c2)cc1` [RVT, 3,5,4′-trihydroxystilbene] gave a half-life in data set [1] (male, ApcMin/+, mouse, po) of 1 ± 0.011 h. Also, in data set [1], the “Clearance (Cl)” value came out at 1.9 ± 0.14 mL/day/kg and the “Volume of distribution (Vd)” value was 0.00044 ± 5e-05 L/kg. Further, in data set [2], the GST protein expression entry is on record as “increased” and the Glutathione-S-transferase protein expression entry is on record as “significantly decreased”. For the same compound, the “CYP1B1 mRNA expression” value in [4] is recorded as “feeble expression”. Besides, in [3] (liver, RVT either simultaneously or prior to BaP treatment), the “GST mRNA expression” value was “increase”. In addition, the GST activity entry in [5] is “no significant changes”. Moreover, in [6], the “BaP aqueous metabolite levels” value is listed as “increases” and the “BaP organic metabolite concentrations” value was “significantly decreased”. Moreover, in [7], the “Base pair damage (apurinic/apyrimidinic sites)” value is listed as “significant reduction”. Besides, the “Stable BaP-DNA adduct concentrations” value in data set [8] is recorded as “reduced”. Moreover, the “Reversal of BaP-induced carcinogenic effects (tumor count and size)” value in data set [9] is recorded as “failed to reverse”. Moreover, the “Incidence, size and number of adenomas formed in the colon” value in [10] was “decrease”.

The values are drawn from paper PMC6309585 (Investigational new drugs, 2018).
